Reference: article PMC8958665 (ACS infectious diseases, 2021)
Values after ≈ are worked out from the molar mass of the structure shown. Where two headings read alike, the source gives them in different places.

How the values were obtained:
AB4106 = assay: MIC in the presence of polymyxin B nonapeptide; assay type: cell-based, Acinetobacter baumannii; conditions: 10 μg/mL
[1] = tested on: colistin-resistant K. pneumoniae strains; assay: Colistin potentiation, panel of colistin-resistant K. pneumoniae strains; assay type: cell-based, Klebsiella pneumoniae; conditions: no adjuvant
How it was run: (§1)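 Broth microdilution in CAMHB: strains are grown 6 h and diluted to 5 × 10^5 CFU/mL. Test compound is added from DMSO stock, and colistin (from water stock) is serially diluted in the compound-dosed suspension. An undosed aliquot gives the colistin MIC alone. Plates are incubated stationary at 37 °C for 16 h and read at OD600. MIC is 90% growth inhibition versus untreated. Run in duplicate, repeated at least twice.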

K. pneumoniae B9 (KPB9) [2] = assay: Broth microdilution colistin potentiation, KPB9; assay type: cell-based, Klebsiella pneumoniae
[3] = tested on: A. baumannii 4106 (AB4106); assay: Broth microdilution colistin potentiation, AB4106; assay type: cell-based, Acinetobacter baumannii
[4] = tested on: P. aeruginosa strains TRPA161 and TRPA162; assay: Colistin potentiation, colistin-resistant P. aeruginosa strains; assay type: cell-based, Pseudomonas aeruginosa; conditions: no adjuvant
How it was run: as §1

[5] = tested on: colistin-resistant A. baumannii strains; assay type: cell-based, Acinetobacter baumannii; conditions: no adjuvant
K. pneumoniae B9 (KPB9) [6] = assay: Broth microdilution standalone MIC, KPB9; assay type: cell-based; conditions: Klebsiella pneumoniae, read-out: standalone MIC against KPB9
[7] = tested on: A. baumannii 4106 (AB4106); assay: Broth microdilution standalone MIC, AB4106; assay type: cell-based; conditions: Acinetobacter baumannii, read-out: standalone MIC against AB4106
NF-κB = NF-κB luciferase reporter assay in HEK293 recombinant cells; assay type: cell-based; conditions: Homo sapiens, HEK293, read-out: Inhibition of NF-κB IC50

With polymyxin B nonapeptide [PMBN] the “toxicity against AB4106” value (AB4106) was “no toxicity”.

colistin was tested, and the “colistin MIC alone” value ([1]; strain KP C3) was 128 µg/mL, the “colistin MIC alone” value ([1]; strain KP E2) was 512 µg/mL and the “colistin MIC alone” value ([1]; strain KP F3) was 128 µg/mL. The “colistin MIC alone” value ([1]; strain KP F9) was 256 µg/mL, the “colistin MIC alone” value ([1]; strain KP F2210291 mcr-1) was 16 µg/mL and the “colistin MIC alone” value ([1]; strain KP H2) was 256 µg/mL. The “colistin MIC alone” value ([1]; strain KP I2) was 512 µg/mL, the “KPB9 MIC of colistin alone” value (K. pneumoniae B9 (KPB9) [2]; no adjuvant) was 512 µg/mL and the “AB4106 MIC of colistin alone” value ([3]; no adjuvant) was 2048 µg/mL. For the same molecule, the “colistin MIC alone” value ([4]; strain TRPA 161) was 1024 µg/mL, the “colistin MIC alone” value ([4]; strain TRPA 162) was 1024 µg/mL and the “colistin MIC alone” value ([5]; strain AB 1E4) was greater than 512 µg/mL. For the same molecule, the “colistin MIC alone” value ([5]; strain AB 1F9) was greater than 512 µg/mL, the “colistin MIC alone” value ([5]; strain AB 1G2) was greater than 512 µg/mL and the “colistin MIC alone” value ([5]; strain AB 2A8) was greater than 512 µg/mL. For the same molecule, the “colistin MIC alone” value ([5]; strain AB 3941) was 1024 µg/mL, the “colistin MIC alone” value ([5]; strain AB 4112) was 2048 µg/mL and the “colistin MIC alone” value ([5]; strain AB 17978 mcr-1) was 64 µg/mL.

For `O=C(Nc1cc(C(F)(F)F)cc(C(F)(F)F)c1)c1cc(Cl)ccc1O` [IMD-0354 4, IMD-0354], the MIC (K. pneumoniae B9 (KPB9) [6]) was 50 µM (≈ 19.2 µg/mL), the “KPB9 colistin MIC in the presence of compound” value (K. pneumoniae B9 (KPB9) [2]; compound at 5 μM, KPB9) was 0.5 µg/mL and the “KPB9 fold reduction of colistin MIC” value (K. pneumoniae B9 (KPB9) [2]; compound at 5 μM, vs colistin alone (512 μg/mL)) was 1024 fold. The “AB4106 colistin MIC in the presence of compound” value ([3]; compound at 5 μM, AB4106) was 2 µg/mL, the “AB4106 fold reduction of colistin MIC” value ([3]; compound at 5 μM, vs colistin alone (2048 μg/mL)) was 1024 fold and the MIC [7] was 50 µM (≈ 19.2 µg/mL). The IC50 (NF-κB) was 1.07 ± 0.06 µM.
